# Assay outcomes deposited in PubChem by several laboratories.
# TbHK1 inh: Trypanosoma brucei hexokinase 1 inhibitors, primary screen, biochemical, G6PDH-coupled NADH absorbance, MLSCN library. hexokinase 1 [Trypanosoma brucei]. recombinant TbHK1, G6PDH-coupled NADH A340. inhibition, % at 10 µM. 220,000 tested, 0.11% active. AID 1430, 2008;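 active means inhibition of 50% or more in the single-dose primary screen; inactive means inhibition below 50%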
# HMGR II inh: inhibitors of E. faecalis class II HMGR, primary screen, biochemical, Enterococcus faecalis | AID 1066, 2008 | purified E. faecalis HMGR, NADPH absorbance 340 nm kinetic | inhibition, % at 10 µM | 190,000 tested, 0.41% active;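 active means inhibition above a set limit, the median over all tested compounds plus 3 SD, cut at about 9.5% in these data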;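 further: enzyme runs in reverse so mevalonate oxidation gives rising NADPH absorbance; 0% = complete reaction with DMSO and 100% = background rate lacking mevalonate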
# EP2 modulator: EP2 receptor modulators, cAMP readout, primary screen, cell-based, HTRF cAMP, PGE2 stimulation; induction, % at 25 µM; 260,000 tested, 0.83% active; Prostaglandin E2 receptor EP2 subtype (Homo sapiens), P43116; EP2-expressing cells, cAMP HTRF FRET, PGE2 co-stimulation;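 active means compounds whose cAMP rise, as percent of the full-agonist control response, exceeds 60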;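 further: rat C6 glioma line stably carrying human EP2 under a CMV promoter; the protocol text gives 20 µM as final concentration; 100% = response of wells given 1 µM PGE2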
# Target sequence (P43116 whole entry, looked up): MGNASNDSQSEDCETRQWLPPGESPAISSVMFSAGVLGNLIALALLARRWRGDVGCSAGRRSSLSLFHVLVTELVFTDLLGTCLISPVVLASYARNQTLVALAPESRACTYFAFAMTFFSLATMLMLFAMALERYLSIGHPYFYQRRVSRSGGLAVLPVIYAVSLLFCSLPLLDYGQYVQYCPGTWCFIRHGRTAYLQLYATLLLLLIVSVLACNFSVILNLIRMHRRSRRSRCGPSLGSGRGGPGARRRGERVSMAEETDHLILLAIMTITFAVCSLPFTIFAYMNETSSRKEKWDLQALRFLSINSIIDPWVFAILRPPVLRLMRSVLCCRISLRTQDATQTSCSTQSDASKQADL
# EP2 antag: human EP2 receptor antagonists, primary screen, TR-FRET cAMP, C6 glioma cells | C6 glioma cells expressing human EP2; cells stimulated with saturating PGE2 | 260,000 tested, 0.52% active | inhibition, % at 25 µM;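 active means percent inhibition above 40 after rounding to a whole number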;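 further: rat C6 glioma host cells with rolipram phosphodiesterase inhibitor present; the protocol text gives 20 µM as final concentration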
# b-catenin transl: modulators of beta-catenin nuclear translocation, primary screen, imaging, HeLa cells, immunofluorescence, high-content; nuclear translocation activity, % at 5 µM; 190,000 tested, 0.3% active; AID 1665, 2009;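 active means nuclear translocation activity above 50% at 5 µM, with a well cell count of 50 or more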;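 further: per-cell ratio of nuclear to cytoplasmic median beta-catenin stain intensity; plate controls were DMSO negative control for no effect and GSK-3 inhibitor IX positive control for full effect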
#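 Test system: human HeLa cells, endogenous beta-catenin. Times: 24 h compound exposure, 37°C. Measured by: beta-catenin immunofluorescence imaging with DAPI.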
# MT stabilizer: microtubule stabilizers in HeLa cells, primary screen, imaging, high-content imaging; HeLa tubulin immunostaining HCS, 24 h; share of cells brighter than vehicle mean+2SD; % tubulin-high responders, % at 10 µM; 200,000 tested, 0.83% active; AID 2205, 2009;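 active means plate Z-score above 3 for both tubulin-high and condensed-nucleus cell shares, with cell loss under 80%, at 10 µM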;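 further: anti alpha tubulin signal scored within the nucleus-defined area of each cell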
# Starred values were filed as active, the others as inactive; . = no result shown; ! = not confirmed by another sample. Shown are actives, neighbours in structure and some others; about 2.4% of the full set was active somewhere.
SMILES,TbHK1 inh,HMGR II inh,EP2 modulator,EP2 antag,b-catenin transl,MT stabilizer
O=C(c1ccccc1)c1cc([N+](=O)[O-])ccc1N1CCOCC1,-18,-1,19,13,178*,10
N#Cc1cn(-c2ccccc2)nc1C(=O)c1ccccc1,-8,-7,62*,15,62*,2
CCOc1ccccc1-c1n[nH]c(=S)o1,-8,1,41,40*,-4,2
CCOc1ccc2[nH]c(=O)c(CN(Cc3cccs3)C(CC)c3nnnn3C(C)(C)CC)cc2c1 (stereo not given),-7,-3,56,6,-1,11
COc1cc(C2C(C#N)=C(N)Oc3cc(O)ccc32)cc2c1OCO2 (stereo not given),-1,-8,-6,11,3,16*
CCN(CC)CCOc1nc(C)nc2c1oc1ccccc12,-2,14*,-6,7,-5,2
O=C(CSc1nnc(-c2cccc(F)c2)o1)N1c2ccccc2Sc2ccccc21,.,.,0,8,.,.
Cc1ccnc(NS(=O)(=O)c2ccc(NC(=O)/C=C/c3cccs3)cc2)n1,-34,1,-2,5,0,3
CC(=O)Oc1ccc(N2C(=O)C3C(C2=O)C2(C)C=CC3(C)O2)cc1 (stereo not given),.,.,.,136*,-3,.
Cc1ccccc1/C=C\c1nc2ccccc2c(=O)n1Cc1ccccc1,34,-1,63*,10,-1,3
Cc1ccc2[nH]c(=O)c(C(c3nnnn3C3CCCCC3)N3CCC(Cc4ccccc4)CC3)cc2c1 (stereo not given),.,.,22,10,.,.
COc1c(Cl)cc(C(=O)Nc2cccc(NC(=O)c3cccs3)c2)cc1Cl,.,.,-91,28,.,.
CNCc1ccccc1Sc1cc(O)ccc1O,-1,-5,-3,106*,-1,5
CCc1cccc(CC)c1NC(=O)CO/N=C(\N)CC(=O)NC1CCCCC1,4,2,-9,3,-2,3
CC(C)NCC(O)c1ccc2ccccc2c1 (stereo not given),.,.,8,10,.,.
CC1CCc2c(sc3nc(C4CC4)n4c(SCC(=O)N5CCOCC5)nnc4c23)C1 (stereo not given),.,.,6,7,.,.
Cc1ccc(N2C(=O)c3cccc4c(N)ccc(c34)C2=O)c2cccnc12,-5,.,8,5,67*,.
Cc1ccc(C(=O)c2cc([N+](=O)[O-])ccc2N2CC(C)OC(C)C2)cc1 (stereo not given),-10,-2,25,17,-2,20
COCCCN=C1NN=C(c2cc(C)n(-c3ccccc3)c2C)CS1,-14,-4,7,5,0,3
CCOC(=O)c1c(NC(=O)Nc2ccccc2)sc(C)c1C,-4,3,62*,10,0,2
O=C1C=CC(=O)N1c1cccc(-c2ccccc2)c1,8,.,-61,114*,1,.
CC(C)C(=O)N1CCN(Cc2nc3sc4c(c3c(=O)[nH]2)CCC(C(C)(C)C)C4)CC1 (stereo not given),.,.,20,7,.,.
COC(=O)c1ccc(Nc2cc(C)nc3ccccc23)cc1,-46,.,-46,30,79*,.
C=CCSC1=N/C(=C\c2sccc2C)C(=O)S1,10,-7,64*,5,-2,1
COc1ccc(Cl)cc1Nc1nc(NCc2ccco2)nc(N2CCOCC2)n1,.,.,-5,14,.,.
SMILES,TbHK1 inh,HMGR II inh,EP2 modulator,EP2 antag,b-catenin transl,MT stabilizer
COC(=O)c1ccc2c(c1)C(C)(C)C(/C=C/c1ccccc1O)=[N+]2C,-5,0,-4,3,1,53*
CCCc1nc2sc3c(SCC(=O)NCc4ccco4)ncnc3c2c2c1CCC2,6,0,36,5,77*,15*
Cc1c(C(=O)C(=O)N2CCN(C)CC2)c2ccccc2n1C,-29,-2,11,8,-5,2
O=C(NC(NC(=S)Nc1ccccc1C(=O)O)C(Cl)(Cl)Cl)c1ccco1 (stereo not given),36,-9,-40,8,-1,4
COc1cc(/C=N/NC(=O)c2ccc(-c3ccccc3)cc2)cc(OC)c1OC,-13,13*,-8,12,.,5
N#Cc1c(SCC(=O)O)nc(-c2ccccc2)c2c1CCCC2,1,0,43,45*,2,3
c1coc(-c2nc3cnccn3c2NC2CCCC2)c1,.,.,-67,.,.,.
Cc1cc(NC(=O)CSc2nnc(-c3ccccc3)c(-c3ccccc3)n2)no1,-3,-2,19,8,2,22*
CN1CCN(C(=O)CC2(CC(=O)O)CCCC2)CC1,5,13*,20,2,-2,2
O=C1c2ccccc2C(=Nc2ccccc2)C1c1cccc(Br)c1 (stereo not given),-9,-5,9,11,0,1
COc1cc(/C=N/NC(=O)c2ccc(COc3ccccc3Cl)o2)cc(Br)c1O,-21,-2,-68,75*,-2,2
CCN1CCCc2cc(CN(CCN3CCOCC3)C(=S)Nc3ccccc3C)ccc21,2,10*,15,3,-3,2
CC1CCN(c2nc3c(c(=O)[nH]2)CCN(Cc2ccc(Cl)c(Cl)c2)C3)CC1,.,.,-30,2,.,.
CC(C)OC(=O)CSc1nc(C(C)C)nc2ccccc12,4,7,48,15,0,2
Cc1cccc2cc3c(N)c(C(=O)N4c5ccccc5CC4C)sc3nc12 (stereo not given),.,.,24,17,.,.
CC1CCN(c2ccc([N+](=O)[O-])cc2C(=O)O)CC1,-3,2,21,5,-2,4
O=C(Nc1ccncc1)c1ccc(C(=O)Nc2ccncc2)cc1,4,18*,-2,3,-2,3
CCN(Cc1cc(=O)n2ccsc2n1)Cc1nc2ccccc2c(=O)[nH]1,-8,11*,4,6,-3,6
C=Cn1cc(CN(Cc2cc(OC)ccc2OC)CC2CCCO2)c(C)n1 (stereo not given),.,.,-7,9,.,.
CC(OC(=O)c1cc2sccc2n1C)C(=O)NC1CCCC1 (stereo not given),.,.,-40,11,.,.
Clc1ccc2[nH]c3c(c2c1)CCc1cn[nH]c1-3,-2,-6,-58,32,13,16*
COC(=O)c1c(NC(=O)c2cccnc2)sc2c1CCC(C)C2 (stereo not given),.,.,42,2,.,.
c1ccc(Cn2c(-c3ccco3)nc3nc4ccccc4nc32)cc1,16,1,62*,17,2,5
COC(=O)Nc1nc(-c2ccccc2)c(C(=O)c2ccccc2)s1,-13,-4,-1,16,162*,12
O[C@@H](c1cc(C(F)(F)F)nc2c(Cl)cc(Cl)cc12)[C@@H]1CCCCN1,.,.,14,58*,.,.
